# Sampled rows, rich in hits. Any-hit rate of the full collection: about 3.2%.
# PfHsp90 set2 – reduces growth (ATP signal) of yeast expressing P. falciparum Hsp90 | inhibition, % at 9.4 µM | S. cerevisiae expressing PfHsp90, BacTiter-Glo ATP, 48 h; yeast lacking PDR1 and PDR3 efflux regulators | hit rate 0.32% among 310,000;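 active = every replicate shows inhibition above about 80%, whatever the replicate mean, limit read from the data; inconclusive = mean inhibition reaches the set limit but some replicate falls short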;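 note: 0% = DMSO neutral controls and 100% = 20 µM radicicol positive controls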
# AF4-AF9 inh – inhibitors of human MLL-AF4/AF9 interaction. P42568. inhibition, % at 10 µM. AlphaScreen, biotin-AF4 peptide binding to FLAG-AF9. hit rate 0.47% among 350,000;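 active = every replicate reaching a set inhibition limit, whatever the replicate mean, cut at about 25% in these data; inconclusive = mean inhibition reaches that limit but some replicates miss it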;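 note: 0% = plate neutral control median and 100% = total signal loss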
# Target sequence (P42568 whole entry, looked up): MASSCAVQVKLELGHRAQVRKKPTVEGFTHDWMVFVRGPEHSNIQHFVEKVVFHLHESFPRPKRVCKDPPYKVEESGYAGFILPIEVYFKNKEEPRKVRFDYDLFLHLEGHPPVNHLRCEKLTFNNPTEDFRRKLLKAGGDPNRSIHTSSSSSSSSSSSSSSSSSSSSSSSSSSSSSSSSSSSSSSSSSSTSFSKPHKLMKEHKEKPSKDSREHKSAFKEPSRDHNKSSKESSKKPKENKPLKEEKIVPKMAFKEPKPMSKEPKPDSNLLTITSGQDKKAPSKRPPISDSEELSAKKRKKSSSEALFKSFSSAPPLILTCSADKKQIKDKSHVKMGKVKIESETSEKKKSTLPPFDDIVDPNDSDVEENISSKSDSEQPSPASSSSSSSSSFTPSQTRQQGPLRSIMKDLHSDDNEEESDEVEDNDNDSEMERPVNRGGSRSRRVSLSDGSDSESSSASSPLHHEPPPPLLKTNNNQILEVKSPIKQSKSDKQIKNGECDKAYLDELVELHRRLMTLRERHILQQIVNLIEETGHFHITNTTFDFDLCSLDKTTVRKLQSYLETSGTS
# S100A4 inh HTS – blocks human S100A4 binding to myosin IIA peptide | P26447 | S100A4/TAMRA-MyoIIA peptide fluorescence polarization | inhibition, % at 10.7 µM | hit rate 0.14% among 360,000 | AID 652163;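 active = mean inhibition of at least 70% across replicates, with every replicate also reaching that level; inconclusive = mean inhibition reaches 70% but some replicates fall short; inactive = mean inhibition below 70%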
# Target sequence (P26447 whole entry, looked up): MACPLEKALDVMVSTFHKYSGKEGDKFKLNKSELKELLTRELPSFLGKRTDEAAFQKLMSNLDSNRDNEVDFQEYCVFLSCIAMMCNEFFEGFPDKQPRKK
#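 Compound dosing: one dose per compound; test system: human S100A4 monomer with TAMRA-labelled myosin IIA peptide; probe or stimulus: TAMRA-labelled myosin IIA heavy-chain peptide probe, 5 nM; medium: HEPES buffer with Ca2+, pH 7.2; schedule: 5 min incubation before reading; benchmarks: neutral control DMSO, positive control TFP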
# Cneo AK release – Cryptococcus neoformans lysis via adenylate kinase release. C. neoformans lysis, adenylate kinase release luminescence, 4 h; normalised: neutral wells 0, clomiphene wells 100. lysis activity, % at 15 µM. hit rate 0.2% among 360,000;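 active = mean lysis activity across replicates of at least 80%, whatever share of replicates individually reach that level; inactive = mean lysis activity below 80%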
#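 Material – Cryptococcus neoformans yeast cells · Quantity – 5 × 10^6 yeast cells/mL · Buffer or medium – YPD medium · Compound – single dose · Timing – 4 h static compound exposure, 37 °C, read 1 h post-reagent · Signal – adenylate kinase release luminescence · Read-out basis – lysis from increased AK signal · Benchmarks – Clomiphene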
# Ecoli rRNA inh – inhibitors of bacterial rRNA selective over humanized ribosomes; AID 720706; E. coli WT GFP vs humanized-ribosome RFP mutants, fluorescence, 24 h; hits give low values; DMSO median 0, no signal -100; hit rate 1.6% among 350,000; GFP signal change (wild-type ribosome), % (test concentration not listed);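 active = significant combined selectivity score with lowered wild-type GFP, culture density cut under 30%, mutant RFP and density less affected; inactive = any of these conditions unmet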
# DENV2 CPE – protects cells from dengue virus 2 cytopathic effect; DENV2-infected cells, cytopathic effect rescue, plate reader; CPE inhibition, % at 9.99 µM; hit rate 1.7% among 350,000; AID 651640; in the data active = CPE inhibition above about 20%, passing the limit was not always enough; inconclusive = no clear call, values can overlap the other calls; tested in BHK-21 cells;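 note: 0% = median of neutral control wells and 100% = median of positive control wells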
# Active calls of the source: *; u = inconclusive; x = not tested or not shown; ! = not active in a repeat.
SMILES,PfHsp90 set2,AF4-AF9 inh,S100A4 inh HTS,Cneo AK release,Ecoli rRNA inh,DENV2 CPE
COC(=O)c1ccc(COc2ccc3c(c2)CCC3)o1,-2,1,-6,x,-24*,3
Cc1ccccc1N1C(=O)CC(c2c[nH]c3ccccc23)C1=O (configuration not stated),-6,-3,-8,x,0,x
Cc1c(C(=O)OCC(=O)N(C)c2ccccc2)oc2ccccc12,-2,-3,-1,14,-28*,7
CC(=O)N(C)C[C@H]1Oc2ncc(C#C[C@@H](C)O)cc2C(=O)N([C@@H](C)CO)C[C@H]1C,x,-6,9,-1,5,19
CCC(=O)N(C)C[C@@H]1Oc2cc(-c3ccccc3C)ccc2S(=O)(=O)N([C@@H](C)CO)C[C@H]1C,x,-1,21,-1,-4,6
O=C(N/N=C/c1cc2c(cc1Cl)OCO2)c1cc(-c2ccccc2)n[nH]1,-9,2,-4,5,-24*,-5
COc1ccc2c3c(n(C)c2c1)[C@H](CO)N(C(=O)C1CCCC1)CC31CCN(CC2CCCC2)CC1,x,5,1,x,1,-3
CO[C@@H]1CN(C)C(=O)c2ccc(NC(=O)C3CCCC3)cc2OC[C@@H](C)N(C(=O)CC2CC2)C[C@@H]1C,x,1,-7,1,1,0
CC(=O)N(CCC(c1ccco1)C(C)C)Cc1ccc(Cl)cc1 (configuration not stated),x,-1,0,-4,x,-6
O=C1CCCCN1CC(=O)N1CCCC(Nc2ccc(F)c(F)c2)C1 (configuration not stated),-16,-1,-1,0,1,11
Oc1cc2c(cc1O)C(c1ccccc1)CNCC2 (configuration not stated),-4,7,2,0,x,52*
O=C(C[C@H]1CC[C@H]2[C@@H](COC[C@@H](O)CN2Cc2cccc(-c3ccncc3)c2)O1)N1CCOCC1,x,2,-6,1,1,6
COc1ccc2c3c(n(C)c2c1)[C@@H](CO)N(CC1CC1)CC31CN(C(=O)CC2CC2)C1,x,-1,2,x,-1,21*
C[C@@H]1CN([C@H](C)CO)C(=O)Cc2cc(NC(=O)CCCCCC(=O)Nc3ccccc3N)ccc2O[C@H]1CN(C)C(=O)Nc1ccccc1,x,-2,-1,105*,-2,-2
O=C(Nc1nc(-c2ccco2)c(-c2ccco2)s1)c1ccc(F)cc1F,12,5,-9,-3,0,68*
O=C(O)C1=C[C@H](C2CC2)C[C@H](OCc2ccc(CO)cc2)O1,-11,-4,2,-1,4,22*!
Cc1ccccc1CN1CCNC(=O)C1CC(=O)O (configuration not stated),17,-3,-1,-1,1,33*
O=C(c1ccc2c(c1)OCO2)N1CC[C@@H]2[C@H](CO)Nc3ccc(-c4ccccc4)cc3[C@@H]21,x,-4,14,0,-1,23*
Clc1cc(Br)ccc1OCCn1ccnc1,x,x,x,0,x,x
COc1ccc(N(C(=O)CSCC(=O)Nc2cc(C)on2)C(C(=O)NC2CCCCC2)c2ccc(O)c(O)c2)cc1 (configuration not stated),25,2,-4,x,-18*,6
CCOc1cc(/C=C2\CCCc3c2nc2ccccc2c3C(=O)O)ccc1OC,0,4,80*,0,52,0
COc1cc(OC)c(OC)cc1/C=C/c1cc(C(=O)O)c2ccccc2n1,-3,-6,-2,x,-30*,3
Cc1ccccc1CSc1ccc(-c2ccc3c(c2)OCO3)nn1,18,-16,-6,-1,-9,52*
COCC(=O)Nc1ccc2c(c1)[C@H]1C[C@@H](CC(=O)NC3CCCCC3)O[C@H](CO)[C@H]1O2,x,1,5,1,2,33*
CCN(c1ccccc1)S(=O)(=O)c1cc(OC)ccc1OC,13,x,x,0,x,x
SMILES,PfHsp90 set2,AF4-AF9 inh,S100A4 inh HTS,Cneo AK release,Ecoli rRNA inh,DENV2 CPE
COc1ccc(S(=O)(=O)Nc2ccc3c(c2)C(=O)N([C@@H](C)CO)C[C@@H](C)[C@H](CN(C)S(=O)(=O)c2ccc(OC)cc2)O3)cc1,x,1,-39,0,-4,u
CC(=O)N1[C@H](CO)[C@@H](c2ccccc2)C12CN(Cc1cc(F)ccc1F)C2,x,2,3,x,-1,-6
O=C1C=C(N2CCOCC2)c2ccccc2C1=O,3,3,-8,5,52,-1
CO[C@H](CN(C)C(=O)c1cnccn1)[C@H](C)CN([C@@H](C)CO)S(=O)(=O)c1ccc(Cl)cc1,x,-2,-9,-2,-2,-2
OC[C@@H]1[C@H](c2ccccc2)C2(CN(Cc3nccs3)C2)N1Cc1cccnc1,x,1,3,x,5,-6
CCCNC(=O)N1CC2(CN(CC3CCCCC3)C2)c2c(n(C)c3cc(OC)ccc23)[C@H]1CO,x,u,8,x,-8,-11
COc1ccc(NC(=O)N(C)C[C@H]2OCCCC[C@H](C)Oc3ccc(NS(=O)(=O)c4ccc(F)cc4)cc3C(=O)N([C@@H](C)CO)C[C@H]2C)cc1,x,-1,66,-4,1,-1
C[C@H]1CN([C@@H](C)CO)C(=O)Cc2cc(NC(=O)c3ccncc3)ccc2O[C@H]1CN(C)Cc1ccc(C(=O)Nc2ccccc2N)cc1,x,-9,2,1,-2,58*
O=[N+]([O-])c1cccc(C=NNc2ccc3ccccc3n2)c1O,137*,1,10,x,-15,5
CCCN(C)C[C@H]1OCCCC[C@@H](C)Oc2ccc(NC(=O)NC(C)C)cc2C(=O)N([C@@H](C)CO)C[C@H]1C,x,9,4,92*,2,2
CCOC(=O)c1cc(S(=O)(=O)N2CCc3ccccc32)cn1C,20,-1,23,3,17,39*
O=C(Nc1ccc2c(c1)[C@H]1C[C@H](CC(=O)N3CCc4ccccc4C3)O[C@H](CO)[C@H]1O2)C1CCOCC1,x,-4,-8,-9,0,9
CCN(CC(=O)Nc1cc(Cl)ccc1-n1cncn1)Cc1nc2ccccc2c(=O)[nH]1,-21,-7,-2,0,-5,31*
O=C1C=CC(c2c[nH]c3ccccc23)CC1 (configuration not stated),x,2,-4,x,-14*,-5
C[C@@H]1CN([C@@H](C)CO)C(=O)c2cc(-c3cccc(C(=O)N(C)C)c3)cnc2O[C@H]1CN(C)C,x,-1,6,-3,6,-6
CCNC(=O)C[C@@H]1CC[C@@H]2[C@@H](COc3ccc(NC(=O)c4ccccc4Cl)cc3C(=O)N2C)O1,x,x,x,0,x,-5
O=C(C[C@@H]1C[C@H]2c3cc(NC(=O)NC4CCCC4)ccc3O[C@H]2[C@@H](CO)O1)NCc1ccc2c(c1)OCO2,x,-1,6,56,2,x
